Experimental data taken from ChEMBL document CHEMBL2046357, “Inhibitors of Dengue virus and West Nile virus proteases based on the aminobenzamide scaffold” (Bioorg Med Chem, 2012).
pIC50: −log10 of the molar value. Activity calls are given as the source filed them. The calls are words filed in the database; no cut-off is given here.

What was measured:
dengue virus type 2 [1] = test: Inhibition of Dengue virus 2 NS2B-NS3 protease expressed in Escherichia coli Top10F' at 10 uM pre-incubated for 15 mins before addition of Bz-NIe-Lys-Arg-Arg-AMC substrate by spectrofluorometry
Procedure, shortened: (§1)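 Enzyme (DENV2 protease 25 nM; WNV protease 28 nM) pre-incubated with compound for 15 min at room temperature in 200 mM Tris·HCl pH 9.5, 30% glycerol, with 1% v/v DMSO final. Reaction started with 5 μM substrate. Fluorescence (ex 380/em 460 nm) followed every 90 s for up to 30 min at 37 °C. Percent inhibition calculated against no-compound fluorescence. Aprotinin and DMSO served as controls. Triplicates, averaged.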

West Nile virus [2] = test: Inhibition of West Nile virus NS2B-NS3 protease expressed in Escherichia coli Top10F' at 25 uM pre-incubated for 15 mins before addition of Bz-NIe-Lys-Arg-Arg-AMC substrate by spectrofluorometry; procedure, shortened: as §1
dengue virus type 2 [3] = test: Inhibition of Dengue virus 2 NS2B-NS3 protease expressed in Escherichia coli Top10F' at 25 uM pre-incubated for 15 mins before addition of Bz-NIe-Lys-Arg-Arg-AMC substrate by spectrofluorometry; procedure, shortened: as §1
West Nile virus [4] = test: Inhibition of West Nile virus NS2B-NS3 protease expressed in Escherichia coli Top10F' at 10 uM pre-incubated for 15 mins before addition of Bz-NIe-Lys-Arg-Arg-AMC substrate by spectrofluorometry; procedure, shortened: as §1
West Nile virus [5] = test: Competitive inhibition of West Nile virus NS2B-NS3 protease expressed in Escherichia coli Top10F' at 1 to 5 uM uM assessed as reduction in kcat/Km of substrate pre-incubated for 15 mins before addition of Bz-NIe-Lys-Arg-Arg-AMC substrate by spectrofluorometry
Procedure, shortened: (§2)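 Inhibitor fixed at 0, 1.0, 3.0 or 5.0 μM; substrate varied 0–50 μM. Initial cleavage rates used to derive apparent Km and kcat. Ki taken from secondary plot of Km,app against inhibitor concentration. Duplicates, repeated three times.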

[6] = Inhibition of Dengue virus 2 NS2B-NS3 protease expressed in Escherichia coli Top10F' pre-incubated for 15 mins before addition of Bz-NIe-Lys-Arg-Arg-AMC substrate by spectrofluorometry; design: species or system dengue virus type 2
Procedure, shortened: (§3)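 Protease (DENV2 25 nM; WNV 28 nM) pre-incubated with compound for 15 min at room temperature in 200 mM Tris·HCl pH 9.5 with 30% glycerol. Then 5 μM substrate added, and fluorescence (ex 380/em 460 nm) read at 37 °C for up to 30 min.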

West Nile virus [7] = test: Competitive inhibition of West Nile virus NS2B-NS3 protease expressed in Escherichia coli Top10F' at 1 to 5 uM uM assessed as increase in Km of substrate pre-incubated for 15 mins before addition of Bz-NIe-Lys-Arg-Arg-AMC substrate by spectrofluorometry; procedure, shortened: as §2
[8] = Inhibition of West Nile virus NS2B-NS3 protease expressed in Escherichia coli Top10F' pre-incubated for 15 mins before addition of Bz-NIe-Lys-Arg-Arg-AMC substrate by spectrofluorometry; procedure, shortened: as §3
[9] = 25 uM, in the assay text read “at 25 uM” for “at 10 uM”

Row | inhibition (dengue virus type 2 [1]) | inhibition (West Nile virus [2]) | inhibition (dengue virus type 2 [3]) | inhibition (West Nile virus [4]; [9]) | inhibition (West Nile virus [5]) | pIC50 [6] | inhibition (West Nile virus [7]) | inhibition (West Nile virus [4]; 10 uM) [%] | pIC50 [8] | SMILES
1 | inactive | inactive | inactive | inactive |  |  |  |  |  | O=C(NCc1cn(CSc2ccccc2)nn1)Nc1ccc(C(=O)Nc2ccc(Oc3ccccc3)cc2)cc1
2 | inactive | inactive | inactive | inactive |  |  |  |  |  | O=C(NCc1cn(CSc2ccccc2)nn1)Nc1ccc(C(=O)NCCN2CCOCC2)cc1
3 | inactive | inactive | inactive | inactive |  |  |  |  |  | O=C(NCc1cn(Cc2ccc(F)cc2)nn1)Nc1ccc(C(=O)NCc2ccco2)cc1
4 | 41.1% | 60.9% | 57% |  |  |  |  | 44.5 |  | O=C(NCc1cn(Cc2ccc(F)cc2)nn1)Nc1ccc(C(=O)Nc2cccc(Oc3ccccc3)c2)cc1
5 | inactive | inactive | inactive | inactive |  |  |  |  |  | O=C(NCc1cn(Cc2ccccc2)nn1)Nc1ccc(C(=O)NCc2ccccc2)cc1
6 | 40.3% | 60.3% | 58.2% |  |  |  |  | 49.3 |  | O=C(NCc1cn(CSc2ccccc2)nn1)Nc1cccc(C(=O)Nc2cccc(Oc3ccccc3)c2)c1
7 | inactive | inactive | inactive | inactive |  |  |  |  |  | O=C(NCc1cn(CSc2ccccc2)nn1)Nc1ccc(C(=O)NCCc2ccccc2)cc1
8 | inactive | inactive | inactive | inactive |  |  |  |  |  | O=C(NCc1cn(Cc2ccc(F)cc2)nn1)Nc1ccc(C(=O)Nc2ccccc2)cc1
9 | inactive | inactive | inactive | inactive |  |  |  |  |  | O=C(NCc1cn(CSc2ccccc2)nn1)Nc1ccc(C(=O)NCc2ccccc2)cc1
10 | 39.4% | 58% | 52.5% |  |  |  |  | 46.5 |  | O=C(NCc1cn(Cc2ccccc2)nn1)Nc1ccc(C(=O)Nc2ccc(Oc3ccccc3)cc2)cc1

The remaining lines, values behind:

Row | SMILES | inhibition (dengue virus type 2 [1]) | inhibition (West Nile virus [2]) | inhibition (dengue virus type 2 [3]) | inhibition (West Nile virus [4]; [9]) | inhibition (West Nile virus [5]) | pIC50 [6] | inhibition (West Nile virus [7]) | inhibition (West Nile virus [4]; 10 uM) [%] | pIC50 [8]
11 | O=C(NCc1cn(Cc2ccccc2)nn1)Nc1ccc(C(=O)NCCN2CCOCC2)cc1 | inactive | inactive | inactive | inactive |  |  |  |  | 
12 | O=C(NCc1cn(Cc2ccccc2)nn1)Nc1ccc(C(=O)NCc2ccco2)cc1 | inactive | inactive | inactive | inactive |  |  |  |  | 
13 | O=C(NCc1cn(CSc2ccccc2)nn1)Nc1cccc(C(=O)NCc2ccccc2)c1 | inactive | inactive | inactive | inactive |  |  |  |  | 
14 | O=C(NCc1cn(CSc2ccccc2)nn1)Nc1ccc(C(=O)Nc2ccccc2)cc1 | inactive | inactive | inactive | inactive |  |  |  |  | 
15 | O=C(NCc1cn(Cc2ccc(F)cc2)nn1)Nc1ccc(C(=O)Nc2ccc(Oc3ccccc3)cc2)cc1 | 55.3% | 82.3% | 76% |  | Active | 5.17 | Active | 58.8 | 5.26
16 | O=C(NCc1cn(Cc2ccccc2)nn1)Nc1ccc(C(=O)NCCc2ccccc2)cc1 | inactive | inactive | inactive | inactive |  |  |  |  | 
17 | O=C(NCc1cn(Cc2ccc(F)cc2)nn1)Nc1ccc(C(=O)NCCc2ccccc2)cc1 | inactive | inactive | inactive | inactive |  |  |  |  | 
18 | O=C(NCc1cn(Cc2ccc(F)cc2)nn1)Nc1ccc(C(=O)NCCN2CCOCC2)cc1 | inactive | inactive | inactive | inactive |  |  |  |  | 
19 | O=C(NCc1cn(Cc2ccccc2)nn1)Nc1cccc(C(=O)NCCc2ccccc2)c1 | inactive | inactive | inactive | inactive |  |  |  |  | 
20 | O=C(NCc1cn(Cc2ccccc2)nn1)Nc1ccc(C(=O)Nc2cccc(Oc3ccccc3)c2)cc1 | inactive | inactive | inactive | inactive |  |  |  |  | 
21 | O=C(NCc1cn(CSc2ccccc2)nn1)Nc1ccc(C(=O)NCc2ccco2)cc1 | inactive | inactive | inactive | inactive |  |  |  |  | 
22 | O=C(NCc1cn(Cc2ccccc2)nn1)Nc1ccc(C(=O)Nc2ccccc2)cc1 | inactive | inactive | inactive | inactive |  |  |  |  | 
23 | O=C(NCc1cn(CSc2ccccc2)nn1)Nc1cccc(C(=O)NCCc2ccccc2)c1 | inactive | inactive | inactive | inactive |  |  |  |  | 
24 | O=C(NCc1cn(Cc2ccc(F)cc2)nn1)Nc1ccc(C(=O)NCc2ccccc2)cc1 | inactive | inactive | inactive | inactive |  |  |  |  | 
25 | O=C(NCc1cn(Cc2ccccc2)nn1)Nc1cccc(C(=O)Nc2cccc(Oc3ccccc3)c2)c1 | inactive | inactive | inactive | inactive |  |  |  |  | 
26 | O=C(NCc1cn(Cc2ccccc2)nn1)Nc1cccc(C(=O)NCc2ccccc2)c1 | inactive | inactive | inactive | inactive |  |  |  |  | 
